Results taken from ChEMBL document CHEMBL4145497, “Discovery of 2-aminothiazolyl berberine derivatives as effectively antibacterial agents toward clinically drug-resistant Gram-negative Acinetobacter baumanii” (Eur J Med Chem, 2018).
Values after ≈ are worked out from the molar mass of the structure shown.

Tests used:
Escherichia coli [1] = test: Antibacterial activity against Escherichia coli DH52 after 18 to 24 hrs by CLSI two fold serial dilution method; assay type: functional
Micrococcus luteus = test: Antibacterial activity against Micrococcus luteus ATCC 4698 after 18 to 24 hrs by CLSI two fold serial dilution method; assay type: functional
[2] = Aqueous solubility of the compound in phosphate buffer at pH 7.4 after 3 hrs by UV detection assay; assay type: physicochemical
How it was run: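 Water solubility measured at physiological pH, with berberine as the control.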

Cyberlindnera jadinii = test: Antifungal activity against Candida utilis ATCC 9950 by CLSI two fold serial dilution method; assay type: functional; settings: Williopsis jadinii
Staphylococcus aureus [3] = test: Antibacterial activity against Staphylococcus aureus ATCC 25923 after 18 to 24 hrs by CLSI two fold serial dilution method; assay type: functional
Pseudomonas aeruginosa [4] = test: Antibacterial activity against Pseudomonas aeruginosa ATCC 27853 after 18 to 24 hrs by CLSI two fold serial dilution method; assay type: functional
Aspergillus flavus = test: Antifungal activity against Aspergillus flavus ATCC 204304 by CLSI two fold serial dilution method; assay type: functional
Candida albicans [5] = test: Antifungal activity against Candida albicans ATCC 76615 by CLSI two fold serial dilution method; assay type: functional
Bacillus subtilis = test: Antibacterial activity against Bacillus subtilis ATCC 21216 after 18 to 24 hrs by CLSI two fold serial dilution method; assay type: functional
Candida parapsilosis = test: Antifungal activity against Candida parapsilosis ATCC 22019 by CLSI two fold serial dilution method; assay type: functional; settings: Lodderomyces parapsilosis
Pichia norvegensis = test: Antifungal activity against Candida mycoderma ATCC 96918 by CLSI two fold serial dilution method; assay type: functional
Saccharomyces cerevisiae = test: Antifungal activity against Saccharomyces cerevisiae ATCC 9763 by CLSI two fold serial dilution method; assay type: functional
Acinetobacter baumannii = test: Antibacterial activity against drug-resistant Acinetobacter baumannii after 18 to 24 hrs by CLSI two fold serial dilution method; assay type: functional
Staphylococcus aureus [6] = test: Antibacterial activity against methicillin-resistant Staphylococcus aureus N315 after 18 to 24 hrs by CLSI two fold serial dilution method; assay type: functional
Aspergillus fumigatus = test: Antifungal activity against drug-resistant Aspergillus fumigatus by CLSI two fold serial dilution method; assay type: functional
Candida albicans [7] = test: Antifungal activity against drug-resistant Candida albicans by CLSI two fold serial dilution method; assay type: functional
Escherichia coli [8] = test: Antibacterial activity against drug-resistant Escherichia coli after 18 to 24 hrs by CLSI two fold serial dilution method; assay type: functional
Candida tropicalis = test: Antifungal activity against drug-resistant Candida tropicalis by CLSI two fold serial dilution method; assay type: functional
Klebsiella pneumoniae = test: Antibacterial activity against drug-resistant Klebsiella pneumoniae after 18 to 24 hrs by CLSI two fold serial dilution method; assay type: functional
Pseudomonas aeruginosa [9] = test: Antibacterial activity against drug-resistant Pseudomonas aeruginosa after 18 to 24 hrs by CLSI two fold serial dilution method; assay type: functional
Enterococcus faecalis = test: Antibacterial activity against drug-resistant Enterococcus faecalis after 18 to 24 hrs by CLSI two fold serial dilution method; assay type: functional

| SMILES | MIC (Escherichia coli [1]) [µM] | MIC (Micrococcus luteus) [µM] | MIC (Cyberlindnera jadinii) [µM] | MIC (Staphylococcus aureus [3]) [µM] | MIC (Pseudomonas aeruginosa [4]) [µM] | MIC (Aspergillus flavus) [µM] | MIC (Candida albicans [5]) [µM] | MIC (Bacillus subtilis) [µM] | MIC (Candida parapsilosis) [µM] | MIC (Pichia norvegensis) [µM] | MIC (Saccharomyces cerevisiae) [µM] | MIC (Acinetobacter baumannii) [µM] | MIC (Staphylococcus aureus [6]) [µM] | MIC (Aspergillus fumigatus) [µM] | MIC (Candida albicans [7]) [µM] | MIC (Escherichia coli [8]) [µM] | MIC (Candida tropicalis) [µM] | MIC (Klebsiella pneumoniae) [µM] | MIC (Pseudomonas aeruginosa [9]) [µM] | MIC (Enterococcus faecalis) [µM] | also measured |
| --- | --- | --- | --- | --- | --- | --- | --- | --- | --- | --- | --- | --- | --- | --- | --- | --- | --- | --- | --- | --- | --- |
| C=CCOc1c(OC)cc(/C=N/Nc2nccs2)c2c1CN1CCc3cc4c(cc3C1C2)OCO4 (stereo not drawn) | 130 (≈ 63.8 µg/mL) | 130 (≈ 63.8 µg/mL) | 130 (≈ 63.8 µg/mL) | 30 (≈ 14.7 µg/mL) | 260 (≈ 128 µg/mL) | 260 (≈ 128 µg/mL) | 130 (≈ 63.8 µg/mL) | 520 (≈ 255 µg/mL) | 70 (≈ 34.3 µg/mL) | 520 (≈ 255 µg/mL) | 1040 (≈ 510 µg/mL) |  |  |  |  |  |  |  |  |  | solubility at 3 h [2]: 7020 to 10200 µg/mL (≈ 14.3 to 20.8 mM) |
| COc1cc(/C=N/NC(N)=S)c2c(c1OCCO)CN1CCc3cc4c(cc3C1C2)OCO4 (stereo not drawn) | 270 (≈ 127 µg/mL) | 270 (≈ 127 µg/mL) | 270 (≈ 127 µg/mL) | 270 (≈ 127 µg/mL) | 140 (≈ 65.9 µg/mL) | 270 (≈ 127 µg/mL) | 270 (≈ 127 µg/mL) | 270 (≈ 127 µg/mL) | 20 (≈ 9.41 µg/mL) | 140 (≈ 65.9 µg/mL) | 540 (≈ 254 µg/mL) | 540 (≈ 254 µg/mL) | 270 (≈ 127 µg/mL) | 270 (≈ 127 µg/mL) | 270 (≈ 127 µg/mL) | 270 (≈ 127 µg/mL) | 270 (≈ 127 µg/mL) | 270 (≈ 127 µg/mL) | 140 (≈ 65.9 µg/mL) | 30 (≈ 14.1 µg/mL) |  |
| COc1cc(/C=N/Nc2nccs2)c2c(c1OCc1ccc(Cl)c(Cl)c1)CN1CCc3cc4c(cc3C1C2)OCO4 (stereo not drawn) | 110 (≈ 67 µg/mL) | 420 (≈ 256 µg/mL) | 420 (≈ 256 µg/mL) | 110 (≈ 67 µg/mL) | 110 (≈ 67 µg/mL) | 420 (≈ 256 µg/mL) | 420 (≈ 256 µg/mL) | 210 (≈ 128 µg/mL) | 110 (≈ 67 µg/mL) | 210 (≈ 128 µg/mL) | 840 (≈ 512 µg/mL) |  |  |  |  |  |  |  |  |  | solubility at 3 h [2]: 374 to 3190 µg/mL (≈ 0.614 to 5.23 mM) |
| C#CCOc1c(OC)cc(/C=N/NC(N)=S)c2c1CN1CCc3cc4c(cc3C1C2)OCO4 (stereo not drawn) | 140 (≈ 65 µg/mL) | 280 (≈ 130 µg/mL) | 280 (≈ 130 µg/mL) | 70 (≈ 32.5 µg/mL) | 550 (≈ 256 µg/mL) | 550 (≈ 256 µg/mL) | 140 (≈ 65 µg/mL) | 550 (≈ 256 µg/mL) | 280 (≈ 130 µg/mL) | 1100 (≈ 511 µg/mL) | 280 (≈ 130 µg/mL) | 4 (≈ 1.86 µg/mL) | 30 (≈ 13.9 µg/mL) | 20 (≈ 9.29 µg/mL) | 140 (≈ 65 µg/mL) | 140 (≈ 65 µg/mL) | 140 (≈ 65 µg/mL) | 140 (≈ 65 µg/mL) | 550 (≈ 256 µg/mL) | 550 (≈ 256 µg/mL) |  |
| COc1cc(/C=N/Nc2nccs2)c2c(c1O)CN1CCc3cc4c(cc3C1C2)OCO4 (stereo not drawn) | 280 (≈ 126 µg/mL) | 70 (≈ 31.5 µg/mL) | 280 (≈ 126 µg/mL) | 140 (≈ 63.1 µg/mL) | 140 (≈ 63.1 µg/mL) | 280 (≈ 126 µg/mL) | 140 (≈ 63.1 µg/mL) | 140 (≈ 63.1 µg/mL) | 40 (≈ 18 µg/mL) | 140 (≈ 63.1 µg/mL) | 570 (≈ 257 µg/mL) |  |  |  |  |  |  |  |  |  | solubility at 3 h [2]: 1660 µg/mL (≈ 3.68 mM) |
| CCOc1c(OC)cc(/C=N/NC(N)=S)c2c1CN1CCc3cc4c(cc3C1C2)OCO4 (stereo not drawn) | 280 (≈ 127 µg/mL) | 140 (≈ 63.6 µg/mL) | 280 (≈ 127 µg/mL) | 70 (≈ 31.8 µg/mL) | 70 (≈ 31.8 µg/mL) | 560 (≈ 255 µg/mL) | 140 (≈ 63.6 µg/mL) | 280 (≈ 127 µg/mL) | 70 (≈ 31.8 µg/mL) | 280 (≈ 127 µg/mL) | 280 (≈ 127 µg/mL) | 140 (≈ 63.6 µg/mL) | 140 (≈ 63.6 µg/mL) | 140 (≈ 63.6 µg/mL) | 140 (≈ 63.6 µg/mL) | 280 (≈ 127 µg/mL) | 280 (≈ 127 µg/mL) | 280 (≈ 127 µg/mL) | 70 (≈ 31.8 µg/mL) | 140 (≈ 63.6 µg/mL) |  |
| COc1cc(/C=N/NC(N)=S)c2c(c1OCc1ccccc1Cl)CN1CCc3cc4c(cc3C1C2)OCO4 (stereo not drawn) | 230 (≈ 127 µg/mL) | 230 (≈ 127 µg/mL) | 230 (≈ 127 µg/mL) | 120 (≈ 66.1 µg/mL) | 470 (≈ 259 µg/mL) | 470 (≈ 259 µg/mL) | 230 (≈ 127 µg/mL) | 230 (≈ 127 µg/mL) | 230 (≈ 127 µg/mL) | 230 (≈ 127 µg/mL) | 930 (≈ 512 µg/mL) | 4 (≈ 2.2 µg/mL) | 120 (≈ 66.1 µg/mL) | 4 (≈ 2.2 µg/mL) | 230 (≈ 127 µg/mL) | 230 (≈ 127 µg/mL) | 470 (≈ 259 µg/mL) | 230 (≈ 127 µg/mL) | 470 (≈ 259 µg/mL) | 230 (≈ 127 µg/mL) |  |
| CCCCOc1c(OC)cc(/C=N/NC(N)=S)c2c1CN1CCc3cc4c(cc3C1C2)OCO4 (stereo not drawn) | 270 (≈ 130 µg/mL) | 270 (≈ 130 µg/mL) | 130 (≈ 62.7 µg/mL) | 130 (≈ 62.7 µg/mL) | 130 (≈ 62.7 µg/mL) | 270 (≈ 130 µg/mL) | 130 (≈ 62.7 µg/mL) | 270 (≈ 130 µg/mL) | 130 (≈ 62.7 µg/mL) | 130 (≈ 62.7 µg/mL) | 530 (≈ 256 µg/mL) | 70 (≈ 33.8 µg/mL) | 130 (≈ 62.7 µg/mL) | 270 (≈ 130 µg/mL) | 130 (≈ 62.7 µg/mL) | 270 (≈ 130 µg/mL) | 270 (≈ 130 µg/mL) | 130 (≈ 62.7 µg/mL) | 270 (≈ 130 µg/mL) | 130 (≈ 62.7 µg/mL) |  |
| COc1cc(/C=N/Nc2nccs2)c2c(c1OCC#N)CN1CCc3cc4c(cc3C1C2)OCO4 (stereo not drawn) | 260 (≈ 127 µg/mL) | 260 (≈ 127 µg/mL) | 520 (≈ 255 µg/mL) | 130 (≈ 63.6 µg/mL) | 260 (≈ 127 µg/mL) | 1050 (≈ 514 µg/mL) | 70 (≈ 34.3 µg/mL) | 260 (≈ 127 µg/mL) | 20 (≈ 9.79 µg/mL) | 130 (≈ 63.6 µg/mL) | 1050 (≈ 514 µg/mL) |  |  |  |  |  |  |  |  |  | solubility at 3 h [2]: 7020 to 10200 µg/mL (≈ 14.3 to 20.8 mM) |
| CCCCCCCCOc1c(OC)cc(/C=N/NC(N)=S)c2c1CN1CCc3cc4c(cc3C1C2)OCO4 (stereo not drawn) | 240 (≈ 129 µg/mL) | 240 (≈ 129 µg/mL) | 240 (≈ 129 µg/mL) | 60 (≈ 32.3 µg/mL) | 120 (≈ 64.6 µg/mL) | 240 (≈ 129 µg/mL) | 240 (≈ 129 µg/mL) | 240 (≈ 129 µg/mL) | 120 (≈ 64.6 µg/mL) | 240 (≈ 129 µg/mL) | 480 (≈ 259 µg/mL) | 240 (≈ 129 µg/mL) | 120 (≈ 64.6 µg/mL) | 60 (≈ 32.3 µg/mL) | 240 (≈ 129 µg/mL) | 240 (≈ 129 µg/mL) | 120 (≈ 64.6 µg/mL) | 240 (≈ 129 µg/mL) | 120 (≈ 64.6 µg/mL) | 120 (≈ 64.6 µg/mL) |  |
